Experimental findings from PMC3417756 (Bioorganic & medicinal chemistry, 2012) are described below.

The nature of series [1]: MTT cytotoxicity assay in murine macrophage cells. Format: cell-based. The settings on record: mouse, RAW 264.7 murine macrophage cells.
In the next series the test system is HCT-116 cells. The series can be described thus: Human colon tumor HCT-116 cytotoxicity assay. Format: cell-based. Conditions: HCT-116, read-out: IC50 HCT-116.
The next series concerns phosphorylation of IκBα. The series can be described thus: Western blot analysis of phosphorylation of IκBα in RAW264.7 cells. The settings on record: increasing concentrations, in the presence of LPS, 4 hr. The series is classed as cell-based, mouse. Put shortly: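 Cells were grown to near confluency and dosed with LPS plus compound at 37 °C. Lysates were made in SDS/2-mercaptoethanol loading buffer, sonicated 15 s and heated at 99.9 °C for 5 min. Proteins were run on 4–15% polyacrylamide SDS gels and transferred to membrane, which was blocked with 5% milk for 1 h. Probes were anti-phospho-IκB and anti-IκB (1:1000) with HRP secondary (1:3000, 1 h, room temperature), detected by chemiluminescence on X-ray film; β-actin served as control.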
For orientation: A western blot detects proteins with antibodies after separation by electrophoresis.

For the next series, the system named is iNOS. The series can be described thus: qPCR of LPS-induced iNOS expression in RAW264.7 cells. Format: cell-based, mouse. The settings on record: concentrations up to 10 μM; data not shown. In a few lines:
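RAW264.7 cells were co-treated with LPS (100 ng/mL) and compound at 0.01–10 μM. Total RNA (0.5 μg) was DNase I-treated and reverse transcribed, and cDNAs were pooled per condition. SYBR Green real-time PCR array was normalised to GAPDH. Data come from three independent experiments and were compared by one-way ANOVA (p<0.05).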
For orientation: Real-time PCR tracks product formation cycle by cycle.

Another series deals with RAW 264.7 cells. The series can be described thus: MTT cytotoxicity assay in murine macrophage cells. Format: cell-based. On the technique in general: Formazan colour is commonly taken as a measure of viable cells.
In the next series the test system is NF-κB. Description: LPS-induced NF-κB luciferase reporter assay in RAW264.7 cells. The settings on record: Mus musculus, RAW264.7, read-out: inhibition of NF-κB. Format: cell-based. Put shortly: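 RAW264.7 cells stably transfected with an NF-κB luciferase reporter were seeded at 5 × 10^4 cells per well in 96-well plates. After 24 h recovery, cells were exposed to test compound plus LPS (100 ng/mL) for 18 h. Lysates were mixed with luciferase assay reagent and luminescence was read. IC50 is given as mean ± SE, n = 3.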

Series [2] relates to nitric oxide (NO) production. Description: Griess assay of LPS stimulated nitric oxide production in RAW264.7 cells. The series is classed as cell-based, murine. The settings on record: concentrations up to 10 μM. In a few lines:
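RAW264.7 cells were plated in RPMI1640 and held 24 h at 37 °C. Medium was replaced, then compound and E. coli 055:B5 LPS were added. Culture supernatant was reacted with Griess reagent (0.5% sulfanilamide, 0.05% N-1-naphthylethylenediamine dihydrochloride, 2.5% H3PO4) for 30 min at room temperature in the dark. Absorbance was read at 530 nm and converted to nitrite using a sodium nitrite standard curve.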

Where only a bound is given, the exact number is not on record here.

In series [1], `CC1=C(O)C(=O)C=C2C1=CC=C1[C@@]2(C)CC[C@@]2(C)[C@@H]3C[C@](C)(C(=O)O)CC[C@]3(C)CC[C@]12C` [compound 5, celastrol, reference compound] displayed an IC50 at 18 h of over 50 µM.

`CO[C@@H](C(=O)N[C@H]1CC[C@@H](OC(=O)C2CCCCC2)CN(C)C1=O)[C@H](O)[C@@H](O)[C@H](O)/C=C/C(C)(C)C` [compound 12, LAF 389, reference compound]: the IC50 at 18 h in series [1] is over 50 µM.

On to `CCC(C)/C=C/[C@@H](O)[C@H](O)[C@@H](O)[C@@H](OC)C(=O)N[C@H]1CCCCN(C)C1=O` (stereo partly shown) [compound 14, bengamide F’], for which the IC50 with HCT-116 cells was 5.1 µM. The compound further showed an IC50 at 18 h in series [1] of over 50 µM.

As for `CO[C@@H](C(=O)N[C@H]1CCCCNC1=O)[C@H](O)[C@@H](O)[C@H](O)/C=C/C(C)C` [compound 8, bengamide E], the IC50 at 18 h in series [1] was over 50 µM. Also, the IκBα phosphorylation result in the series on phosphorylation of IκBα is listed as “clear decrease in the levels of observed IκBα phosphorylation”.

Take `CCC(C)/C=C/[C@@H](O)[C@H](O)[C@@H](O)[C@@H](OC)C(=O)N[C@H]1CCCCNC1=O` (stereo partly shown) [compound 13, bengamide E’]: the IC50 at 18 h in series [1] is over 50 µM.

For `CCCCCCCCCCCCCC(=O)O[C@H]1CC[C@H](NC(=O)[C@H](OC)[C@H](O)[C@@H](O)[C@H](O)/C=C/C(C)C)C(=O)N(C)C1` [compound 7, bengamide B], in the series with iNOS, the “effect on iNOS expression” value was “Neither 6 nor 7 showed NO inhibition activity or an effect on iNOS expression”. The “cytotoxicity to RAW 264.7 macrophage immune cells (in words)” value in the series on RAW 264.7 cells was “without cytotoxicity”. In addition, the IC50 at 18 h in series [1] was over 50 µM. Further, the IC50 with NF-κB was found to be 0.09 µM. Moreover, the IκBα phosphorylation entry in the series on phosphorylation of IκBα is listed as “clear decrease in the levels of observed IκBα phosphorylation”. Besides, in series [2], the “inhibition of LPS stimulated NO production” value is reported as “Neither 6 nor 7 showed NO inhibition activity”.

`CCCCCCCCCCCCCC(=O)O[C@H]1CC[C@H](NC(=O)[C@H](OC)[C@H](O)[C@@H](O)[C@H](O)/C=C/C(C)C)C(=O)NC1` [compound 6, bengamide A]: the “effect on iNOS expression” value in the series on iNOS is “Neither 6 nor 7 showed NO inhibition activity or an effect on iNOS expression”. Also, the “cytotoxicity to RAW 264.7 macrophage immune cells (in words)” value with RAW 264.7 cells is on record as “without cytotoxicity”. Moreover, in series [1], the IC50 at 18 h is over 50 µM. The IC50 with NF-κB came to 0.08 µM. In the series on phosphorylation of IκBα, the IκBα phosphorylation result is on record as “clear decrease in the levels of observed IκBα phosphorylation”. In addition, the “inhibition of LPS stimulated NO production” value in series [2] is “Neither 6 nor 7 showed NO inhibition activity”.
